Data set [1] concerns RAW264.7. The data set is described as follows: Antiinflammatory activity in mouse RAW264.7 cells assessed as inhibition of LPS-induced NO production at 10 uM relative to control. The class given is functional. In outline: (§1)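 RAW264.7 cells (DMEM, 10% FBS, 37 °C, 5% CO2) seeded at 2.5 × 10^5 cells/well. After 6 h, nonadherent cells were washed off. Adherent cells were exposed to test compound for 10 min, then to LPS (E. coli 055:B5, final 10 µg/mL) for 18 h. Supernatant nitrite was measured by Griess reaction. Inhibition % = (A−B)/(A−C)×100, with C as the no-LPS control. IC50 was read graphically; N = 4, mean ± SEM. CAPE was the reference.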

The nature of data set [2]: Cytotoxicity against mouse RAW264.7 cells assessed as cell viability at 30 uM after 18 hrs by MTT assay. Type of data set: cell-based. The settings on record: read-out: Activity. In outline:
(§2)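 MTT viability assay. RAW264.7 cells seeded at 1.0 × 10^5 cells/well; after 6 h, nonadherent cells were washed off. Adherent cells were cultured with test compound for 18 h. MTT (5 mg/mL in PBS) was added for 2 h at 37 °C. Formazan was dissolved in isopropanol with 0.04 M HCl and OD read at 570 nm (reference 655 nm).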
In general terms: Tetrazolium assays rely on reduction of a dye to a coloured formazan, in cell work by metabolically active cells.

The test system of data set [3] is RAW264.7. Nature of the data set: Antiinflammatory activity in mouse RAW264.7 cells assessed as inhibition of LPS-induced NO production incubated for 10 mins prior to LPS-challenge measured after 18 hrs by Griess method. Type of data set: functional, cell-based. In outline: as §1
Data set [4] deals with RAW264.7. Nature of the data set: Antiinflammatory activity in mouse RAW264.7 cells assessed as inhibition of LPS-induced NO production at 3 uM incubated for 10 mins prior to LPS-challenge measured after 18 hrs by Griess method relative to control. On the technique in general: Nitrite, measured by Griess reagent, commonly stands in for NO production.
A short description of data set [5]: Cytotoxicity against mouse RAW264.7 cells assessed as cell viability at 3 uM after 18 hrs by MTT assay. The class given is cell-based. As to conditions: read-out: Activity. In outline: as §2
Data set [6] relates to RAW264.7. The data set is described as follows: Antiinflammatory activity in mouse RAW264.7 cells assessed as inhibition of LPS-induced iNOS expression at 1 to 30 uM incubated for 10 mins prior to LPS-challenge measured after 12 hrs by Western blot analysis. Type of data set: functional, cell-based. In outline:
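RAW264.7 cells (5.0 × 10^6/well, 6-well) adhered for 6 h. Compound was added for 10 min, then LPS (final 10 µg/mL) for 12 h. Lysates were sonicated and normalized by BCA. 50 µg protein/lane was run on 10% SDS–PAGE and transferred to PVDF. Blots were probed for iNOS and β-actin (primary 1:1000, HRP secondary 1:5000) and detected by ECL.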
(In general: In western blotting, separated proteins are transferred to a membrane and probed.)

Data set [7] concerns RAW264.7. Nature of the data set: Antiinflammatory activity in mouse RAW264.7 cells assessed as inhibition of LPS-induced NO production at 1 uM incubated for 10 mins prior to LPS-challenge measured after 18 hrs by Griess method relative to control. The class given is functional. In outline:
as §1

Data set [8] has as its target MAP kinase p38 (Mus musculus) (UniProt P47811+O08911+Q9WUI1+Q9Z1B7). The data set is described as follows: Inhibition of p38 phosphorylation in LPS-induced mouse RAW264.7 cells at 1 to 30 uM incubated for 10 mins prior to LPS-challenge measured after 30 mins by Western blot analysis. The class given is cell-based. In outline: (§3)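 RAW264.7 cells (5.0 × 10^6/well) adhered for 6 h. Compound was added for 10 min, then LPS (final 10 µg/mL) for 30 min. BCA-normalized lysates, 25 µg/lane, were run on 10% SDS–PAGE and transferred to PVDF. Phospho-proteins (p-JNK, p-p38, p-STAT1 Ser727) were blocked in Blocking One-P, others (NF-κB p65) in Blocking One. Primary antibodies 1:1000 for 1 h at rt; detection by ECL.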

The target of data set [9] is T1, Signal transducer and activator of transcription 1 (Mus musculus) (UniProt P42225).
T1 sequence (whole entry): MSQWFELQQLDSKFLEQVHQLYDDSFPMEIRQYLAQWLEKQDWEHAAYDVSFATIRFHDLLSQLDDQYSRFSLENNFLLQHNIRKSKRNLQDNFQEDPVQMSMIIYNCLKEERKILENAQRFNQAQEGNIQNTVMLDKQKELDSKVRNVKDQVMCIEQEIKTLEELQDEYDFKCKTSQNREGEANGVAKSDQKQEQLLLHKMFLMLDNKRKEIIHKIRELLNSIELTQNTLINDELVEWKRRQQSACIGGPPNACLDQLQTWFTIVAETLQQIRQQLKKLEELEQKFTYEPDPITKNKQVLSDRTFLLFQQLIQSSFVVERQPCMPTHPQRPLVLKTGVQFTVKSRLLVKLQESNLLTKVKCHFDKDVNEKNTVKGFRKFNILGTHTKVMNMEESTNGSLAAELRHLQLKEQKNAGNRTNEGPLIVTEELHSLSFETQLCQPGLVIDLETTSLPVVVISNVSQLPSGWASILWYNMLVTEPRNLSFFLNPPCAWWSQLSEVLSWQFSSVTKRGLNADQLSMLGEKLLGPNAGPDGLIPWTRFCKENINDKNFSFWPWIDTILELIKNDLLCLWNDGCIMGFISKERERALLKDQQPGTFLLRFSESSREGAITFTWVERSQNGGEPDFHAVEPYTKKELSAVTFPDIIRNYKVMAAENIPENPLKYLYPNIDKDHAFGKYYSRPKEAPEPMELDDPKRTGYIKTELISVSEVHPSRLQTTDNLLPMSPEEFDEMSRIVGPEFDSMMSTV
Nature of the data set: Inhibition of STAT1 phosphorylation in LPS-induced mouse RAW264.7 cells incubated for 10 mins prior to LPS-challenge measured after 30 mins by Western blot analysis. The class given is cell-based. In outline:
as §3

Data set [10] in a line: Cytotoxicity against mouse RAW264.7 cells assessed as cell viability at 10 uM after 18 hrs by MTT assay. As to conditions: read-out: Activity. Type of data set: cell-based. In outline: as §2
Data set [11] deals with RAW264.7. The data set is described as follows: Inhibition of SAPK/JNK phosphorylation in LPS-induced mouse RAW264.7 cells at 1 to 30 uM incubated for 10 mins prior to LPS-challenge measured after 30 mins by Western blot analysis. The class given is cell-based. In outline: as §3
For data set [12], the system named is RAW264.7. The data set is described as follows: Antiinflammatory activity in mouse RAW264.7 cells assessed as inhibition of LPS-induced NO production at 10 uM incubated for 10 mins prior to LPS-challenge measured after 18 hrs by Griess method relative to control. Type of data set: functional. In outline: as §1
Data set [13] deals with RAW264.7. The data set is described as follows: Antiinflammatory activity in mouse RAW264.7 cells assessed as inhibition of LPS-induced NO production at 30 uM incubated for 10 mins prior to LPS-challenge measured after 18 hrs by Griess method relative to control. Type of data set: functional. In outline: as §1
Data set [14] relates to RAW264.7. Nature of the data set: Antiinflammatory activity in mouse RAW264.7 cells assessed as inhibition of LPS-induced NO production relative to control. Type of data set: functional, cell-based. In outline: as §1
Data set [15] concerns RAW264.7. The data set is described as follows: Antiinflammatory activity in mouse RAW264.7 cells assessed as inhibition of LPS-induced NO production at 30 uM relative to control. The class given is functional. In outline:
as §1

Data set [16] deals with RAW264.7. Nature of the data set: Antiinflammatory activity in mouse RAW264.7 cells assessed as inhibition of LPS-induced NO production at 100 uM relative to control. The class given is functional. In outline: as §1

The source made the active and inactive calls. The rule behind the calls is not given here.

We go through five compounds from ChEMBL document CHEMBL2062365, “Suppressive effects of coumarins from Mammea siamensis on inducible nitric oxide synthase expression in RAW264.7 cells” (Bioorg Med Chem, 2012).

Broadly, the inhibition is the drop in the measured response relative to a control, in per cent. For the compound `Nc1n[nH]c2nnc(-c3c(-c4ccccc4)nn4ccccc34)cc12`, in the data set on RAW264.7 [1], the inhibition at 10 µM came out at 7.2%.

For orientation: IC50 means the midpoint of a concentration-inhibition curve. `CC(C)=CCc1c(O)c(C(=O)C(C)C)c(O)c2c(-c3ccccc3)cc(=O)oc12` [MESUOL]: in data set [2], the viability at 18 h, 30 µM was 10.1%. Besides, the concentration for half-maximal inhibition (IC50) with RAW264.7 [3] was 1.3 µM. Further, the inhibition at 3 µM in the data set with RAW264.7 [4] was 83.4%. In addition, the viability at 18 h, 3 µM in data set [5] was 57.2%. In addition, the inhibition result in the data set on RAW264.7 [6] was “Active”. Also, in the data set with RAW264.7 [7], the inhibition at 1 µM is 33.7%. Moreover, the inhibition result (in [8]; in the data set with RAW264.7 [11]) was “inactive” each time. Moreover, the inhibition entry in [9] was “Dose-dependent effect”. For the same compound, the viability at 18 h, 10 µM in data set [10] came to 27.2%. Further, the inhibition at 10 µM in the data set with RAW264.7 [12] was 89.4%. Further, in the data set with RAW264.7 [13], the inhibition at 30 µM stood at 103%.

`Oc1c2ccccc2c2c3c(cccc13)N=N2` [SP-600125]: the concentration for half-maximal inhibition (IC50) in the data set on RAW264.7 [14] was 17 µM. Besides, the inhibition at 30 µM with RAW264.7 [15] was 74.6%.

With `CCCC(=O)c1c(O)c(C/C=C(\C)CCC=C(C)C)c(O)c2c([C@H](CC)OC(C)=O)cc(=O)oc12` [MAMMEASIN A], the viability at 18 h, 30 µM in data set [2] is 10.2%. Moreover, in the data set on RAW264.7 [3], the 50% inhibitory concentration (IC50) was 1.8 µM. Further, in the data set with RAW264.7 [4], the inhibition at 3 µM was found to be 72.9%. In addition, in data set [5], the viability at 18 h, 3 µM was 56.4%. The inhibition entry in the data set on RAW264.7 [6] is “Active”. Besides, the inhibition at 1 µM with RAW264.7 [7] came out at 27.5%. Further, the inhibition entry (in [8]; with RAW264.7 [11]) was “inactive” in each case. In addition, the inhibition result in data set [9] was “Dose-dependent effect”. Besides, the viability at 18 h, 10 µM in data set [10] was found to be 24.1%. For the same compound, in the data set with RAW264.7 [12], the inhibition at 10 µM was 88.1%. Further, the inhibition at 30 µM in the data set on RAW264.7 [13] worked out at 92%.

As for `COc1cccc(-c2cc(=O)c3ccccc3o2)c1N`, in the data set with RAW264.7 [16], the inhibition at 100 µM was -2.4%.
